High-throughput results: PubChem BioAssay, several laboratories
KCC2 mod: modulators of human KCC2 chloride dependent transport; KCC2 cells, thallium flux FluoZin-2 fluorescence; 190,000 tested, 2.2% active; Q9H2X9; B-score of Tl+ flux slope (higher = more flux/activation; lower = inhibition) at 10 µM;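 active = thallium flux slope and its plate-corrected score both differing from the plate sample mean at a set confidence after two filtering rounds, in either direction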;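 note: slope of fluorescence scaled to starting intensity during 10 to 20 s after thallium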
ABCB1 inh: blocks JC-1 efflux by human ABCB1 transporter; AID 1326; P08183; inhibition, % at 6.6 µM; 190,000 tested, 0.067% active; CCRF-Adr cells, flow cytometry; in the data active = inhibition above about 40%;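 note: 0% = vehicle and 100% = reference inhibitor; higher value means more JC-1 retained so stronger ABCB1 efflux block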
ABCG2 block: human ABCG2 inhibition, ABCB1 as counter-screen. Q9UNQ0. inhibition, % at 6.6 µM. IgMXP3 cells, JC-1 efflux, flow cytometry. 190,000 tested, 0.1% active;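 active = inhibition above 80%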;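 note: 0% = DMSO and 100% = nicardipine control wells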
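Test system: ABCG2 IgMXP3 and barcoded ABCB1 CCRF-Adr cell mix; Schedule: cells with compound and JC-1, 10 min at 25 °C, rotating, no wash; Technique: flow cytometry of retained JC-1 fluorescence; Measure: % inhibition of efflux relative to nicardipine and DMSO; Controls: nicardipine high and DMSO low controls.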
PMI act hi M6P: PMI (human) activation, high substrate | coupled PMI enzyme assay, resazurin fluorescence, 20 min; hits give high values; 1 = untreated enzyme, 0 = substrate-free blank | activation factor at 20 µM | P34949 | 190,000 tested, 0.34% active;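 active = activation factor of 2 or more at 20 µM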
Target sequence (P34949 whole entry, looked up): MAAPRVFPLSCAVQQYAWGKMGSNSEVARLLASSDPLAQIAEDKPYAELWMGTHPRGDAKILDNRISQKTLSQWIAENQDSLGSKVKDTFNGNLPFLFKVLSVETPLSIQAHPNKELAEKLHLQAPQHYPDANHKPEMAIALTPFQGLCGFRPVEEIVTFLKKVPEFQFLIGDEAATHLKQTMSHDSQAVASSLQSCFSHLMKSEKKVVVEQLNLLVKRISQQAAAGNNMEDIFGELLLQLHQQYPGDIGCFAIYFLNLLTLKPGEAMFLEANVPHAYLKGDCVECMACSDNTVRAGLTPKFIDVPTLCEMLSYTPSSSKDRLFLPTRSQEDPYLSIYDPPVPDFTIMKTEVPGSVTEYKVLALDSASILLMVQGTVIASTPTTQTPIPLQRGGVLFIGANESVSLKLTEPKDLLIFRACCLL
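Test system: human PMI in coupled enzyme assay; Input: PMI at 15 ng/mL final; Medium: HEPES buffer, pH 7.4; Schedule: 20 min incubation at room temperature; Technique: resorufin fluorescence at Ex 544/Em 590 nm; Compound: 20 µM single dose; Probe or stimulus: Near-saturating mannose-6-phosphate, 1.0 mM.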
ROMK mod: modulators of human ROMK potassium channel; Tet-inducible ROMK, thallium flux fluorescence; actives lie on both sides; P48048; 130,000 tested, 2% active; B-score at 10 µM;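 active = signal ratio slope over the read window, or its plate-corrected B-score, at least 3 SD from the plate mean, either direction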;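 note: B-score of the F/F0 ratio slope over 7 to 12 s after thallium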
PMI activator: increases human mannose-6-phosphate isomerase activity | activation factor at 20 µM | P34949 | purified human PMI, coupled resazurin fluorescence, 20 min; hits give high values; 1 = vehicle control, 0 substrate-free wells | 190,000 tested, 0.005% active | AID 1214;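 active = activation factor of 2 or more at 20 µM, relative to plate controls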
KCC2 sec1: confirmation of human KCC2 transport modulators; shares compounds with KCC2 mod; HEK293-KCC2, thallium flux, FluoZin2 fluorescence; hits give high values; normalised thallium flux (F/F0 slope) at 10 µM; 3,700 tested, 15% active;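 active = thallium flux slope above the same plate's solvent-only control mean plus 3 SD; inconclusive = the two replicate wells disagree; inactive = no significant difference from solvent-only control wells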
KCC2 bumet counter: thallium flux persisting under bumetanide in KCC2 cells, counter-screen secondary assay; normalized thallium flux at 10 µM; 3,700 tested, 49% active; shares compounds with KCC2 mod; HEK293-KCC2 + bumetanide/ouabain, thallium flux FluoZin2; hits give high values;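 active = thallium entry rate above the same plate's blocked-transporter control wells by more than 3 SD; inconclusive = the two repeat wells disagree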;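 note: raw slope of fluorescence over initial fluorescence between 10 and 20 s after thallium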
KCC2 secondary2: confirmation of human KCC2 transport modulators. HEK293-KCC2, thallium flux FluoZin2 fluorescence; actives lie on both sides; F/F0 rise rate, 10–20 s post-thallium. 3,700 tested, 23% active. normalized thallium flux at 10 µM. shares compounds with KCC2 mod. AID 1715;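 active = thallium flux slope more than 3 SD above or below the plate's solvent-only control mean, mostly below; inconclusive = the two repeat wells disagreed; inactive = no significant shift from solvent-only controls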;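 note: raw slope with 0.1% DMSO as baseline and bumetanide as block control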
HEK counter1: acts in parental HEK cells, KCC2 counter-screen; shares compounds with KCC2 mod; HEK293 parental cells, thallium flux FluoZin2, ouabain; baseline-ratio fluorescence slope, 10–20 s after thallium; thallium flux rate (normalised fluorescence) at 10 µM; 3,700 tested, 46% active; AID 1716;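 active = thallium flux rate significantly above the same plate's solvent-only control wells, beyond their mean plus 3 SD; inconclusive = the two replicate wells gave conflicting results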
KCC2 ouabain: modulates human KCC2 on retest with ouabain; shares compounds with KCC2 mod; raw Tl+ flux slope (below DMSO = inhibition, above = activation) at 10 µM; HEK293-KCC2, thallium flux FluoZin2 fluorescence; bidirectional: low = inhibitor, high = activator; 3,700 tested, 48% active;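 active = thallium flux slope beyond 3 SD from same-plate DMSO control mean in most replicates, usually higher, sometimes lower; inconclusive = repeat tests gave conflicting results; inactive = no significant difference from controls in most replicates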;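 note: slope of initial-normalized fluorescence between seconds 10 and 20 after thallium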
HEK counter2: parental HEK flux effect, counter-screen 2. shares compounds with KCC2 mod. HEK293 parental, thallium flux FluoZin-2 fluorescence slope. thallium flux slope at 10 µM. 3,700 tested, 33% active. AID 1718;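 active = thallium flux slope above the same plate's solvent-control mean plus 3 SD in both duplicate wells; inconclusive = duplicate wells that disagreed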;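 note: run without ouabain in cells lacking the KCC2 cotransporter; slope of fluorescence scaled to its starting value between 10 and 20 s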
* marks the source's active call; other numbers are inactive results; ? = inconclusive; · = not tested or not shown. Shown are actives, neighbours in structure and some others; about 3.3% of the full set was active somewhere.

SMILES | KCC2 mod | ABCB1 inh | ABCG2 block | PMI act hi M6P | ROMK mod | PMI activator | KCC2 sec1 | KCC2 bumet counter | KCC2 secondary2 | HEK counter1 | KCC2 ouabain | HEK counter2
Cc1cc(C)cc(OCC(=O)N/N=C/c2ccccn2)c1 | -0.681 | · | · | · | · | · | · | · | · | · | · | ·
CC1CCCCN1CC(=O)c1c(N)n(Cc2ccccc2)c(=O)n(C)c1=O (centres undefined) | 1.11 | 1.1 | 3.8 | 1 | 0.216 | 1 | · | · | · | · | · | ·
O=C(Cc1ccccc1)Nc1cccc(-c2nnc(-c3ccco3)o2)c1 | -1.86 | 0.7 | 1.3 | 1 | -1.47 | 1 | 0.00522 | 0.00449 | 0.0301 | 0.00676 | ? | 0.0104
O=C(c1ccc(F)cc1)N1CCN(c2ccc([N+](=O)[O-])cc2-n2cccc2)CC1 | -3.72* | · | · | · | -0.0449 | · | 0.00925 | 0.005 | 0.0359 | 0.0069 | 0.0194 | 0.0111
Cc1ccc(C(=O)Nc2ccccc2N2CCCCC2)cc1[N+](=O)[O-] | 0.0179 | 0.1 | 2.0 | 1 | -1.73 | 1 | · | · | · | · | · | ·
CC(C)c1ccc(-c2csc(NC(=O)c3cccs3)c2C(=O)O)cc1 | 20.4* | -1.0 | -3.4 | 1.1 | 1.64 | 1.1 | 0.00717 | 0.0451* | 0.0273* | 0.0214* | ? | ?
O=C(NC(=S)Nc1ccc2c(c1)OCCO2)c1ccccc1 | · | 0.2 | 0.9 | 0.9 | 1.27 | 0.8 | · | · | · | · | · | ·
CC1CCN(CC(=O)Nc2ccc(Cl)cc2[N+](=O)[O-])CC1 | -0.643 | 0.8 | 4.2 | 1 | -0.43 | 1 | · | · | · | · | · | ·
Cc1ccc2c(Cl)cc(Cl)c(OCC(=O)Nc3cccc(S(=O)(=O)N(C)C)c3)c2n1 | 7.87* | 0.1 | -1.5 | 0.6 | · | 0.8 | 0.0102 | 0.0187* | 0.0339 | 0.0143* | 0.03* | ?
O=C(/C=C/c1ccc(Br)cc1)NC(=S)NNC(=O)c1ccco1 | 3.92* | -0.9 | -0.7 | 1.1 | -2.56 | 1 | 0.0102 | 0.0103* | 0.034 | ? | 0.0215 | 0.0107
C=CCNc1nc(Cl)nc(Nc2ccc(OCC)cc2)n1 | 0.13 | 0.7 | 0.3 | 1 | -1.15 | 1 | · | · | · | · | · | ·
O=C(Nc1ccccc1)O/N=C/c1ccccc1Cl | -5.74* | -0.2 | 0.1 | 1 | -0.0938 | 1 | 0.00764 | 0.00568 | 0.0323 | 0.00724 | 0.0197 | 0.0109
O=C(CCCn1c(=O)oc2ccccc21)N1CCc2ccccc2C1 | · | 0.3 | 3.7 | 0.8 | 0.0265 | 0.9 | 0.00822 | 0.00611 | 0.0321 | 0.00702 | 0.0181* | 0.0102
COc1ccc(NC(=O)CSc2nnc(-c3cccs3)n2-c2ccccc2)cc1 | · | 1.0 | 4.2 | 1 | 0.697 | 1 | · | · | · | · | · | ·
O=C(NC(=S)Nc1ccccc1N1CCCC1)c1ccco1 | 134* | · | · | · | · | · | 0.042* | 0.115* | 0.0558* | 0.0715* | 0.0679* | 0.0623*
Cc1ccc(CCNC(=O)Cn2cccc2)cc1 | · | 0.1 | 0.2 | 1 | -0.634 | 1 | 0.0115 | 0.00641 | 0.0311 | 0.00784 | 0.0227 | 0.01
C=CCn1c(O)c(N=NC(=O)OCC)c2ccccc21 | -0.532 | 0.5 | 29.6 | 1 | -0.504 | 0.9 | · | · | · | · | · | ·
CCN(Cc1ccncc1)Cc1nc(Cc2ccccc2Cl)no1 | -0.0776 | 1.5 | 4.9 | 1.1 | -0.319 | 1.1 | · | · | · | · | · | ·
CN(C)CC(O)COc1ccc(-c2ccc(C#N)cc2)cc1 (centres undefined) | · | 0.2 | 3.7 | 1 | 0.442 | 1 | · | · | · | · | · | ·
COc1ccc(OCCn2c(=N)n(CCO)c3ccccc32)cc1 | 0.719 | 1.2 | 3.5 | 0.9 | -1.24 | 0.9 | · | · | · | · | · | ·
CC(C)[C@H](NC(=O)c1ccccc1)C(=O)OCC(=O)N1CCCc2ccccc21 | -0.484 | 2.1 | 4.0 | 1 | -1.02 | 1 | · | · | · | · | · | ·
COc1ccc(C2C(C(=O)Nc3ccc4c(c3)OCCO4)c3ccccc3C(=O)N2C)cc1 (centres undefined) | 0.53 | -0.1 | -0.4 | 1.1 | -0.961 | 1 | · | · | · | · | · | ·
O=C(Nc1ccc(Cc2ccncc2)cc1)c1cccc([N+](=O)[O-])c1 | -4.17* | 1.3 | 28.2 | 0.8 | · | 0.8 | 0.00485 | ? | 0.0236* | 0.00791 | ? | 0.0107
C=CCN(CC=C)C(=S)NC(=O)/C=C/c1ccccc1 | 8.85* | 0.1 | 1.9 | 0.9 | 0.0275 | 0.9 | 0.00545 | 0.0231* | 0.0364 | 0.0204* | 0.0288* | 0.0205*
S=C(NCCc1ccccc1)NC1CCCCCC1 | -4.2* | 0.2 | 7.1 | 0.9 | · | 0.8 | 0.00584* | ? | 0.0291 | 0.00645 | ? | 0.0106
C=CCNC(=S)NC(=O)c1csc([N+](=O)[O-])c1 | 5.95* | · | · | · | · | · | 0.00923 | 0.0201* | 0.0298 | 0.00972* | ? | 0.00974
CCOC(=O)C(Cc1ccc(NC(=O)/C(=C\c2ccccc2)NC(=O)c2ccccc2)cc1)N1C(=O)c2ccccc2C1=O (centres undefined) | -0.448 | 0.1 | 0.4 | 1.1 | 0.0471 | 1 | · | · | · | · | · | ·
